{"source": "ChEMBL document CHEMBL2440054", "about": "“Largazole Arrests Cell Cycle at G1 Phase and Triggers Proteasomal Degradation of E2F1 in Lung Cancer Cells” (ACS Med Chem Lett, 2013)", "key": {"[1]": {"experiment": "Cytotoxicity against human 16HBE cells after 48 hrs by CCK-8 assay", "type": "cell-based", "details": "16HBE14o-", "summary_of_the_method": "(§1)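 Cells treated with a range of largazole concentrations for 48 h. Proliferation read by CCK-8 assay; IC50 derived from the concentration series.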"}, "A549 [2]": {"tested_on": "A549", "experiment": "Induction of apoptosis in human A549 cells at 0.3 to 1 uM after 48 hrs by Annexin V and propidium iodide staining-based flow cytometric analysis relative to control", "type": "functional", "summary_of_the_method": "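A549 cells treated for 48 h at 0.3 to 1 μM, stained with Annexin V/PI and analysed by flow cytometry for the apoptotic fraction.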"}, "[3]": {"target": "Histone deacetylase 1 (Homo sapiens) (UniProt Q13547)", "sequence (Q13547 whole entry)": "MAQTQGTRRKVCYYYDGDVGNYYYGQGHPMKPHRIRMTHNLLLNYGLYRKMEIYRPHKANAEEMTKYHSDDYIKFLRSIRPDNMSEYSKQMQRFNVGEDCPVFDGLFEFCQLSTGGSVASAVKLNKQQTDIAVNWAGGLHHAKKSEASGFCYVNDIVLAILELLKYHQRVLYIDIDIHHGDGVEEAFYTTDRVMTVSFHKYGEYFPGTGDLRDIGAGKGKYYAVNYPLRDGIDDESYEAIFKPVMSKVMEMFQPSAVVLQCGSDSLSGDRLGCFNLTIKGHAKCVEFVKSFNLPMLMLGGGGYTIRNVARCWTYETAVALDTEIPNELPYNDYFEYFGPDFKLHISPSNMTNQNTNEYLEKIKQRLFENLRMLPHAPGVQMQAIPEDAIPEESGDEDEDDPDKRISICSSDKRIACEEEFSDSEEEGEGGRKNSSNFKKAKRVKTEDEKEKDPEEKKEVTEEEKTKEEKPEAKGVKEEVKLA", "details": "NCI-H1975, 0.1 uM"}, "A549 [4]": {"tested_on": "A549", "experiment": "Cell cycle arrest in human A549 cells assessed as accumulation at S phase at 0.1 uM after 24 hrs by propidium iodide staining-based flow cytometric analysis (reference value: 48%)", "type": "functional"}, "[5]": {"target": "Transcription factor E2F1 (Homo sapiens) (UniProt Q01094)", "sequence (Q01094 whole entry)": "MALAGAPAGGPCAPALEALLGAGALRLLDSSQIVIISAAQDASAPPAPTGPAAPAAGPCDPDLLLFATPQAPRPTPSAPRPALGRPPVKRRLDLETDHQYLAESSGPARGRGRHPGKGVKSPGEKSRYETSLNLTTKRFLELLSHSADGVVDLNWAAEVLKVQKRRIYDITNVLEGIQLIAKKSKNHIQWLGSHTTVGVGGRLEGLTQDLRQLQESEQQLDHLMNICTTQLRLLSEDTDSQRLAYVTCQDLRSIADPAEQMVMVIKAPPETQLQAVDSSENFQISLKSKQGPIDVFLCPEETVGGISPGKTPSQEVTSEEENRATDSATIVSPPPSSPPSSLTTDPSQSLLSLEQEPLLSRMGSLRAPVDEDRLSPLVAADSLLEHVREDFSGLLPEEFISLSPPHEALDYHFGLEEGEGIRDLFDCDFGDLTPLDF", "experiment": "Induction of E2F1 degradation in human L78 cells at 0.1 uM after 12 to 24 hrs by Western blotting analysis", "type": "cell-based", "summary_of_the_method": "(§2)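 Each cell line (16-HBE, 95D, L78, H1975, H460) treated with 0.1 μM largazole for indicated times. Lysates Western blotted for E2F1.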"}, "[6]": {"target": "T1, Retinoblastoma-associated protein (Homo sapiens) (UniProt P06400)", "T1 sequence (whole entry)": "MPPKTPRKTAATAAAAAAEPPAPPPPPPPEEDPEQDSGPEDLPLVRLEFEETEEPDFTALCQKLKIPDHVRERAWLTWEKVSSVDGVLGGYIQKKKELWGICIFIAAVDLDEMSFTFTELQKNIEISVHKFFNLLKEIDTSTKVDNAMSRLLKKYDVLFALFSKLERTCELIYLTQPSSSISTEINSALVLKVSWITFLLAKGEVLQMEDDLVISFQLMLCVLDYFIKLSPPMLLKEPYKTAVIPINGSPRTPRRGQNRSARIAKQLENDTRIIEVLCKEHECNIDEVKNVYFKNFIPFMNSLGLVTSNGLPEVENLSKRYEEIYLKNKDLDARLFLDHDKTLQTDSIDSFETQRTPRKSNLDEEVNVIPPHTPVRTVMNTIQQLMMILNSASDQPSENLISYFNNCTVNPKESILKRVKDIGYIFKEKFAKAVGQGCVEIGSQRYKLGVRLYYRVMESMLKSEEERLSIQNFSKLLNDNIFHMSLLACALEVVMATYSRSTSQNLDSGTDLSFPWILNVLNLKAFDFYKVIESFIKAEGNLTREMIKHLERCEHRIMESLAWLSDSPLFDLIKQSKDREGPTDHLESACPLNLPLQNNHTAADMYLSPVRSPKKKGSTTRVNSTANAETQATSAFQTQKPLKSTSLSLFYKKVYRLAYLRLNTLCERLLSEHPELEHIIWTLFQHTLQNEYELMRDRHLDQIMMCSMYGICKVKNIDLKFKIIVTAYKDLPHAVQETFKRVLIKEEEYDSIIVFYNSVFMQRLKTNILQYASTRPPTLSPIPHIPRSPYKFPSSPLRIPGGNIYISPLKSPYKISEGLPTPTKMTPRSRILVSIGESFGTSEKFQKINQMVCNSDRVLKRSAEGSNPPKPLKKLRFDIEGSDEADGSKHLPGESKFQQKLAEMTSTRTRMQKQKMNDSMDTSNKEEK", "experiment": "Dephosphorylation of Rb in human A549 cells assessed as increase in E2F1-HDAC1 interaction at 0.1 uM after 8 hrs by immunoprecipitation and Western blotting analysis", "type": "cell-based", "summary_of_the_method": "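A549 cells treated with 0.1 μM largazole for 8 h and lysed. Lysates immunoprecipitated, then Western blotted with the indicated antibodies.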"}, "A549 [7]": {"tested_on": "A549", "experiment": "Cell cycle arrest in human A549 cells assessed as accumulation at G1 phase at 0.06 uM after 24 hrs by propidium iodide staining-based flow cytometric analysis (reference value: 48.3%)", "type": "functional"}, "A549 [8]": {"tested_on": "A549", "experiment": "Growth inhibition of human A549 cells at 0.1 uM after 24 to 48 hrs by trypan blue exclusion assay", "type": "functional, cell-based", "summary_of_the_method": "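Cells treated with largazole for indicated times. Viability evaluated by trypan blue exclusion.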"}, "NCI-H460 [9]": {"tested_on": "NCI-H460", "experiment": "Cytotoxicity against human NCI-H460 cells after 48 hrs by CCK-8 assay", "type": "functional, cell-based", "details": "NCI-H460, 48 h", "summary_of_the_method": "as §1"}, "A549 [10]": {"tested_on": "A549", "experiment": "Cell cycle arrest in human A549 cells assessed as accumulation at G1 phase at 0.1 uM after 24 hrs by propidium iodide staining-based flow cytometric analysis (reference value: 48.3%)", "type": "functional"}, "A549 [11]": {"tested_on": "A549", "experiment": "Cell cycle arrest in human A549 cells assessed as accumulation at S phase at 0.06 uM after 24 hrs by propidium iodide staining-based flow cytometric analysis (reference value: 48%)", "type": "functional"}, "A549 [12]": {"tested_on": "A549", "experiment": "Downregulation of E2F1 in human A549 cell nucleus at 0.1 uM after 6 to 24 hrs by Western blotting analysis", "type": "functional, cell-based", "summary_of_the_method": "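A549 cells exposed to 0.1 μM largazole for indicated times. Cytoplasmic and nuclear fractions separated, then Western blotted for E2F1.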"}, "A549 [13]": {"tested_on": "A549", "experiment": "Downregulation of p21 protein expression in human A549 cells at 0.1 uM after 4 hrs by Western blotting analysis in presence of protein synthesis inhibitor cycloheximide", "type": "functional, cell-based"}, "A549 [14]": {"tested_on": "A549", "experiment": "Cytotoxicity against human A549 cells assessed as inhibition of colony formation pretreated for 24 hrs followed by seeding measured after 10 days by clonogenic assay", "type": "functional, cell-based", "summary_of_the_method": "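Soft-agar clonogenic assay. Cells pretreated 24 h with largazole or DMSO, then seeded in 0.3% soft agar upper layer over 0.6% soft agar lower layer. Colonies counted by microscope after 10 days. Mean ± SD of three independent experiments.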"}, "A549 [15]": {"tested_on": "A549", "experiment": "Effect on CDK2 protein expression in human A549 cells at 0.1 uM after 6 to 36 hrs by Western blotting analysis", "type": "functional, cell-based", "summary_of_the_method": "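A549 cells exposed to 0.1 μM largazole over a time course, lysed, and Western blotted for cyclin D1, CDK2, CDK4, p21 and p27.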"}, "[16]": {"target": "Histone deacetylase 1 (Homo sapiens) (UniProt Q13547)", "details": "A549, 0.1 uM"}, "A549 [17]": {"tested_on": "A549", "experiment": "Cytotoxicity against human A549 cells after 48 hrs by CCK-8 assay", "type": "functional, cell-based", "details": "A549, 48 h", "summary_of_the_method": "as §1"}, "A549 [18]": {"tested_on": "A549", "experiment": "Induction of apoptosis in human A549 cells assessed as increase in PARP cleavage at 0.1 uM after 48 hrs by Western blotting analysis", "type": "functional, cell-based", "summary_of_the_method": "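A549 cells exposed to 0.1 μM for a time course, then lysed and Western blotted. Read-outs are pro- and cleaved caspase-9, pro- and active caspase-3, and cleaved PARP.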"}, "NCI-H1975": {"tested_on": "NCI-H1975", "experiment": "Cytotoxicity against human NCI-H1975 cells after 48 hrs by CCK-8 assay", "type": "functional, cell-based", "details": "NCI-H1975, 48 h", "summary_of_the_method": "as §1"}, "NCI-H460 [19]": {"tested_on": "NCI-H460", "experiment": "Cell cycle arrest in human NCI-H460 cells assessed as accumulation at G1 phase at 0.06 uM after 24 hrs by propidium iodide staining-based flow cytometric analysis (reference value: 58.9%)", "type": "functional"}, "A549 [20]": {"tested_on": "A549", "experiment": "Downregulation of p21 protein expression in human A549 cells at 0.1 uM after 1 hr by Western blotting analysis in presence of protein synthesis inhibitor cycloheximide", "type": "functional, cell-based"}, "[21]": {"target": "Transcription factor E2F1 (Homo sapiens) (UniProt Q01094)", "experiment": "Induction of E2F1 degradation in human NCI-H460 cells at 0.1 uM after 12 to 24 hrs by Western blotting analysis", "type": "cell-based", "summary_of_the_method": "as §2"}, "[22]": {"target": "Histone deacetylase 1 (Homo sapiens) (UniProt Q13547)", "details": "A549, 0.1 uM", "remark": "listed apart in the source"}}, "note": "Calls of active or inactive are those of the source. No cut-off for these calls is given here."}
{"smiles": "CCCCCCCC(=O)SCC/C=C/[C@@H]1CC(=O)NCc2nc(cs2)C2=N[C@@](C)(CS2)C(=O)N[C@@H](C(C)C)C(=O)O1", "note": "[LARGAZOLE]", "values": [{"measurement": "IC50", "setting": "[1]", "result": "> 10000", "unit": "nM"}, {"measurement": "Activity", "setting": "A549 [2]", "result": "<=70%"}, {"measurement": "inhibition", "setting": "[3]", "result": "Active"}, {"measurement": "Activity", "setting": "A549 [4]", "result": 8.5, "unit": "%"}, {"measurement": "Activity", "setting": "[5]", "result": "Active"}, {"measurement": "Activity", "setting": "[6]", "result": "Active"}, {"measurement": "Activity", "setting": "A549 [7]", "result": 90.4, "unit": "%"}, {"measurement": "growth inhibition (GI)", "setting": "A549 [8]", "result": "Active"}, {"measurement": "IC50", "setting": "NCI-H460 [9]", "result": 120, "unit": "nM"}, {"measurement": "Activity", "setting": "A549 [10]", "result": 88.2, "unit": "%"}, {"measurement": "Activity", "setting": "A549 [11]", "result": 6.5, "unit": "%"}, {"measurement": "Activity", "setting": "A549 [12]", "result": "Active"}, {"measurement": "Activity", "setting": "A549 [13]", "result": "Active"}, {"measurement": "inhibition", "setting": "A549 [14]", "result": "Dose-dependent effect"}, {"measurement": "Activity", "setting": "A549 [15]", "result": "inactive"}, {"measurement": "inhibition", "setting": "[16]", "result": "Active"}, {"measurement": "IC50", "setting": "A549 [17]", "result": 77, "unit": "nM"}, {"measurement": "Activity", "setting": "A549 [18]", "result": "Active"}, {"measurement": "IC50", "setting": "NCI-H1975", "result": 83, "unit": "nM"}, {"measurement": "Activity", "setting": "NCI-H460 [19]", "result": 78.8, "unit": "%"}, {"measurement": "Activity", "setting": "A549 [20]", "result": "inactive"}, {"measurement": "Activity", "setting": "[21]", "result": "Active"}, {"measurement": "inhibition", "setting": "[22]", "result": "Active"}]}
